Screening data from PubChem.
APJ antagonist = antagonists of human APJ apelin receptor. AID 2521. 330,000 tested, 0.32% active. CHO-K1 APJ beta-arrestin complementation, luminescence. inhibition, % at 20 µM;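 active = inhibition above about 40% at 20 µM, limit read from the data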;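 note: cells challenged with 10 nM apelin-13 agonist together with compound; plate controls were apelin-13 plus DMSO wells for no effect and DMSO wells lacking apelin-13 for full effect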
APJ agonist = agonists of human APJ apelin receptor | CHO-K1 APJ PathHunter beta-arrestin, luminescence; 0% DMSO wells, 100% apelin | activation, % at 20 µM | 330,000 tested, 0.11% active | AID 2520;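 active = activation more than six SD over the plate average, tested at 20 µM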;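 note: 0% = DMSO alone and 100% = apelin-13 at 10 nM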
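Assay system – PathHunter CHO-K1 APJ (AGTRL-1) beta-arrestin reporter cells · Compound – one dose, 20 µM compound, 1% DMSO · Timing – compound 90 min 25 °C, reagent 1 h · Measured by – luminescence from split beta-galactosidase complementation, Galacton Star/Emerald II substrate · Measure – beta-arrestin recruitment to APJ as agonist activity, luminescent signal · Benchmarks – DMSO vs Apelin-13 10 nM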
CXCR6 inh = blocks human CXCR6 beta-arrestin recruitment; AID 602244; 360,000 tested, 0.36% active; O00574; CHO-K1 PathHunter CXCR6 beta-arrestin, luminescence; inhibition, % at 20 µM; in the data active = inhibition above about 34%, passing the limit was not always enough;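 note: antagonist mode with CXCL16 agonist at 10 nM final; 0% = 10 nM CXCL16 with DMSO and 100% = unstimulated wells without agonist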
CCR6 antagonist = blocks CCL20-driven beta-arrestin recruitment at human CCR6; 340,000 tested, 0.49% active; inhibition, % at 20 µM; CHO-K1 CCR6 PathHunter beta-arrestin, luminescence, CCL20-stimulated; AID 493098;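 active = compounds whose inhibition of the agonist-driven luminescence signal at 20 µM reaches about 50%, limit read from the data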;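 note: cells stimulated with CCL20 at 14 nM final; plate controls were DMSO with CCL20 for no effect and DMSO without agonist for full effect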
Target sequence (P51684 whole entry, looked up): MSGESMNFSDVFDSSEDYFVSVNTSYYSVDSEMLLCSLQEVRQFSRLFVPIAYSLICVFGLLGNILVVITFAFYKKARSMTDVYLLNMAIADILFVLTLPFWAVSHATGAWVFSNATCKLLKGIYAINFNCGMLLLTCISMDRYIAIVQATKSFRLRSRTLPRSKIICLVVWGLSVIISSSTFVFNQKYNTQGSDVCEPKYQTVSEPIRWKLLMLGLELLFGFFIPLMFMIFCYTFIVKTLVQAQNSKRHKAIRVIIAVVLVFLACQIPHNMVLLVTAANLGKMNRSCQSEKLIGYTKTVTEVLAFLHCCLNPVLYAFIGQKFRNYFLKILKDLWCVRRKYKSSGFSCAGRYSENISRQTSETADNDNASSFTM
EBI2 block = EBI2 (human) antagonism. P32249. EBI2 beta-arrestin recruitment, luminescence, 7a,25-OHC stimulated. inhibition, % at 5 µM. 360,000 tested, 0.81% active; in the data active = inhibition above about 38%;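 note: enzyme fragment complementation signal reports receptor beta-arrestin coupling in cells; 0% = agonist plus DMSO wells and 100% = wells without agonist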
APJ ag conf = confirmation of human APJ apelin receptor agonists; AID 2764; activation, % at 20 µM; 310 tested, 10% active; CHO-K1 APJ PathHunter beta-arrestin, luminescence; shares compounds with APJ agonist;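 active = activation above 40%, taking the highest of four retests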;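 note: plate controls were DMSO wells for no effect and apelin-13 at 10 nM for full effect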
APJ antag conf = APJ receptor antagonism confirmation; 950 tested, 66% active; APJ beta-arrestin recruitment, luminescence, antagonist mode; inhibition, % at 20 µM; AID 2766; shares compounds with APJ antagonist; in the data active = inhibition above about 50%
* = called active by the depositor; · = no result shown. Hits are enriched below; roughly 1.5% of the tested compounds scored in any of these assays.

SMILES	APJ antagonist	APJ agonist	CXCR6 inh	CCR6 antagonist	EBI2 block	APJ ag conf	APJ antag conf
COc1ccc(-c2c3c(nc4sc(C(=O)Nc5ccccc5)c(N)c24)CCC3)cc1	71*	-17	21	10	34	·	38
N/C(=N\OC(=O)c1ccc(Cl)c([N+](=O)[O-])c1)c1ccccn1	-43	17*	-21	-18	23	7	·
Cc1ccc(C)c(NC(=O)/C(C#N)=C/c2ccc(Sc3nncn3C)c([N+](=O)[O-])c2)c1	-5	44*	·	·	·	37	·
Cc1ccc(C)c2nc3sc(C(=O)N4CCCc5ccccc54)c(N)c3cc12	59*	-17	38	47	75*	·	58*
CN(N=Cc1ccccc1O)c1ccc2ccccc2n1	·	·	6	·	28	·	·
O=C(NC1CC1)[C@@H]1CSC2c3ccccc3C(=O)N21 (stereo not given in full)	-2	8	3	1	-2	·	·
CCOc1cc2[nH]c(=S)n(CCCC(=O)NCc3ccccn3)c(=O)c2cc1OCC	8	118*	-2	13	1	29	·
COCCCN(C(=O)c1cc2c(s1)CCCCC2)c1c(N)n(Cc2ccccc2)c(=O)[nH]c1=O	12	0	-6	-11	-3	·	·
O=C1NC[C@H](CC2CCCCC2)N(CCC23CC4CC(CC(C4)C2)C3)C1=O	·	·	-1	·	14	·	·
Oc1ccc2ccccc2c1N=Nc1ccccc1F	-8	-2	11	33	-4	·	·
CCOC(=O)c1sc(NC(=O)CN2C(=O)NC3(CC(C)CC(C)(C)C3)C2=O)cc1C (stereo not given)	5	38*	4	-15	2	4	·
CCc1noc(C)c1C(=O)NC1CC(C)(C)Cc2c1cnn2-c1ccccc1 (stereo not given)	41*	-7	8	·	-2	·	25
O=C(CNC(=O)c1ccc(Br)o1)OCC(=O)c1cccc([N+](=O)[O-])c1	62*	-10	33	83*	19	·	62*
NNc1nc(-c2ccccc2)cc(-c2ccc(Br)cc2)n1	73*	-13	12	37	22	·	105*
O=CNc1ccc2c3c(cccc13)-c1ccccc1-2	·	·	-20	-19	-26	·	·
Cc1ccc(Nc2cc(C)nn2-c2nc(C)cc(=O)[nH]2)cc1	87*	-16	64*	82*	90*	·	108*
CC(C)C[C@@H](C(=O)NC1CCN(Cc2ccccc2)CC1)N1C(=O)N2CCc3c([nH]c4ccccc34)[C@@]2(C)C1=O	16	24*	9	21	14	25	·
COC(=O)C1=C(Cn2cnc3ccccc32)NC(=O)NC1c1cc(C)ccc1C (stereo not given)	46*	76*	3	14	-29	62*	29
COc1ccc(-n2nnnc2C(c2cc3ccccc3o2)N2CCN(C/C=C/c3ccccc3)CC2)cc1 (stereo not given)	·	·	5	·	39	·	·
COc1ccc(-c2ccc3c(c2)S(=O)(=O)c2cccc(C(=O)NC4CCCC4)c2C3=O)cc1OC	1	9.0*	3	-3	-21	11	·
OC[C@@H]1CN(Cc2ccccc2)C[C@H](n2cnc3c(NC4CCCC4)ncnc32)O1	·	·	-8	·	0	·	·
Cc1csc2nc(COC(=O)c3ccc(Cl)c([N+](=O)[O-])c3)cc(=O)n12	-3	30*	24	19	9	10	·
O=C(Nc1ccc(Cc2ccncc2)cc1)c1ccc(S(=O)(=O)N2CCCC2)cc1	-21	3	-10	-9	1	·	·
COc1cccc(CNC(=O)C2=Cc3cccc(OC)c3OC2)c1	15	-3	-2	4	-5	·	·
Cc1ccc(Nc2nc(NCc3ccco3)c3ccccc3n2)cc1	-36	14*	-5	-18	-22	19	·
SMILES	APJ antagonist	APJ agonist	CXCR6 inh	CCR6 antagonist	EBI2 block	APJ ag conf	APJ antag conf
O=S(=O)(c1ccc(Cl)nc1)N1CCCC1	13	0	-13	-1	-3	·	·
COC/C=C/C1=CC2=CC(=O)C(C)(OC(=O)c3cnc4ccccc4n3)C(=O)C2=CN1C1CCCC1 (stereo not given)	-55	122*	·	·	·	21	·
CSc1cccc(NC(=S)NC(=O)CCc2ccccc2)c1	-108	43*	-17	-29	6	51*	·
CC1OC(C2CCCCC2)Cc2[nH]c(=S)[nH]c(=O)c21 (stereo not given)	·	·	-7	·	0	·	·
COc1ccc(NC(=O)/C(Cl)=C(/Cl)S(=O)Cc2ccccc2Cl)cn1 (stereo not given)	79*	-6	·	96*	·	·	104*
Cc1ccc(C(=O)Sc2cccccc2=O)cc1	85*	-9	84*	92*	67*	·	102*
CCCN1C(=O)CC(c2ccc(OC)c(OC)c2)C1=O (stereo not given)	·	·	-1	·	3	·	·
COc1cc(C(=O)N2CCN(c3cccc(C(F)(F)F)c3)CC2)ccc1OCC(=O)N1CCOCC1	·	·	-1	4	6	·	·
COc1ccc(CN2C(=O)C(CC(=O)NC3CCCCC3)CC(C(=O)N(C(C)C)C(C)C)=C2C)cc1 (stereo not given)	·	·	3	·	-6	·	·
CCSc1nnc(NC(=O)c2ccccn2)s1	44*	-6	24	37	8	·	60*
C/C(=N\NC(=O)C(c1ccccc1)c1ccccc1)c1ccc(O)cc1	-20	-2	3	25	-10	·	·
CCCCCCCCCn1c2c(c(=N)c3c1CCC3)CCCC2	41*	10*	-15	16	-15	7	38
COC(=O)CS(=O)(=O)c1nnc([C@H](Cc2ccccc2)NC(=O)OC(C)(C)C)o1	48*	-4	56*	77*	-2	·	73*
Nc1c(C(O)(C(F)(F)F)C(F)(F)F)cc(C(O)(C(F)(F)F)C(F)(F)F)c2ccccc12	-9	50*	4	6	-21	37	·
CC(NC(=O)COc1ccccc1)C(=O)OCC(=O)c1cc2ccccc2o1 (stereo not given)	55*	-20	44*	89*	13	·	116*
COc1cc(/C=N/NC(=O)CC23CC4CC(CC(C4)C2)C3)cc(Br)c1OCC(=O)N(C)C	-4	-7	8	12	6	·	·
CCn1c(NC)cc(=O)n(C)c1=O	-5	3	-4	2	0	·	·
C=CCN(CC=C)S(=O)(=O)c1ccc(NC(=S)NC(=O)/C=C/c2ccc(C)cc2)cc1	-30	-1	9	18	15	·	·
CC(Nc1cccc([N+](=O)[O-])c1)C(=O)Nc1ccc(S(=O)(=O)N2CCCC2)cc1 (stereo not given)	16	1	1	20	7	·	·
CCOc1ccc(S(=O)(=O)Nc2cccc(C(=O)N3CCN(c4ccccn4)CC3)c2)cc1	·	·	5	·	2	·	·
CCOc1ccc(NC(=O)CN2CCN(CC(=O)Nc3cccc(F)c3)CC2)cc1	8	4	0	16	0	·	·
COc1cccc(NC(=O)c2cc3c(=O)n4ccccc4nc3n(CC(C)C)c2=N)c1	41*	-1	5	27	13	·	17
